Data set [1] deals with Brugia malayi. Description: Antifilarial activity adult against Brugia malayi infected in jirds assessed as sterile female worms recovered from host at 25 mg/kg, sc qd for 5 days measured after 56 days relative to control. Format: functional. The note with it: route subcutaneous. Put shortly:
(§1)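 Jirds (Meriones unguiculatus) infected with B. malayi were dosed s.c. once daily for 5 days, at 100 mg/kg or, for the reference drug, 25 mg/kg; vehicle-treated animals served as controls (4–6 animals per group). Microfilariae in the peritoneal cavity were assessed on days 7/8 after treatment began. Recovered adult worms were counted as % inhibition over untreated control, with % sterile females scored. Data are mean ± SD, compared by Student's t test.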

Data set [2] in a line: Selectivity index, ratio of CC50 for african green monkey Vero cells to IC50 for female adult Brugia malayi. Format: functional. Put shortly: (§2)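 Selectivity index was calculated as CC50 (concentration killing 50% of cells) divided by the motility IC50 (concentration giving 50% motility inhibition). This was done separately for female adult worms and for microfilariae of B. malayi.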

Data set [3] in a line: Selectivity index, ratio of CC50 for african green monkey Vero cells to IC50 for microfilariae Brugia malayi. It is filed as functional. Summed up: as §2
Data set [4] concerns Brugia malayi. Description: Antifilarial activity against adult Brugia malayi infected in jirds assessed as reduction in worms recovered from host at 25 mg/kg, sc qd for 5 days measured after 56 days relative to control. It is filed as functional, organism-based. The arrangement: dose 25 mg/kg. Put shortly:
as §1

Data set [5] deals with Brugia malayi. The experiment in a line: Antifilarial activity against female adult Brugia malayi assessed as inhibition of motility after 24 hrs by microscopic analysis. Format: functional, organism-based. The note with it: for IC50: Brugia malayi, 24 h. Summed up:
(§3)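 In vitro, female adult worms and microfilariae of Brugia malayi were scored for motility. LC100 is the concentration giving 100% motility inhibition, which is taken as parasite death. IC50 is the concentration giving 50% motility inhibition. Adult worms were also run in a parallel MTT reduction assay, reported as mean % inhibition.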

The test system of data set [6] is Brugia malayi. Description: Antifilarial activity against microfilariae Brugia malayi assessed as inhibition of motility after 24 hrs by microscopic analysis. Format: functional, organism-based. The note with it: for IC50: Brugia malayi, 24 h. Put shortly:
as §3

Data set [7] concerns Brugia malayi. The experiment in a line: Antifilarial activity against female adult Brugia malayi assessed as inhibition of MTT reduction at LC100 concentration after 24 hrs. Format: functional.
Data set [8] is described as follows: Cytotoxicity against african green monkey Vero cells. It is filed as cell-based. The note with it: chlorocebus sabaeus.
Data set [9] relates to Brugia malayi. The experiment in a line: Antifilarial activity against adult Brugia malayi infected in jirds assessed as decrease in microfilarial activity isolated from host peritoneal cavity at 25 mg/kg, sc qd for 5 days measured after 7 to 8 days. It is filed as functional, organism-based. The arrangement: dose 25 mg/kg. Summed up: as §1
Data set [10] has as its system Brugia malayi. The experiment in a line: Ratio of diethylcarbamazine citrate IC50 to compound IC50 for female adult Brugia malayi. Format: functional.
Data set [11] concerns Brugia malayi. Description: Antifilarial activity against adult Brugia malayi infected in jirds assessed as decrease in microfilarial activity isolated from host peritoneal cavity at 100 mg/kg, sc qd for 5 days measured after 7 to 8 days. On the set-up: dose 100 mg/kg. Format: functional, organism-based. Put shortly: as §1
Data set [12] has as its system Brugia malayi. The experiment in a line: Ratio of diethylcarbamazine citrate LC100 to compound LC100 for female adult Brugia malayi. It is filed as functional.
Data set [13] has as its system Brugia malayi. Description: Antifilarial activity against adult Brugia malayi infected in jirds assessed as sterile female worms recovered from host at 100 mg/kg, sc qd for 5 days measured after 56 days relative to control. The note with it: route subcutaneous. It is filed as functional. Summed up:
as §1

For data set [14], the system named is Brugia malayi. Description: Antifilarial activity against adult Brugia malayi infected in jirds assessed as reduction in worms recovered from host at 100 mg/kg, sc qd for 5 days measured after 56 days relative to control. Format: functional. Put shortly:
as §1

The subject of the next data set is Meriones unguiculatus. The experiment in a line: Toxicity against jird infected with adult Brugia malayi assessed as behavioural change at 100 mg/kg, sc qd for 5 days measured up to 56 days. The note with it: gerbil, in vivo. It is filed as organism-based. The arrangement: dose 100 mg/kg, route subcutaneous.
Data set [15] concerns Brugia malayi. The experiment in a line: Ratio of diethylcarbamazine citrate IC50 to compound IC50 for microfilariae Brugia malayi. Format: functional.

Values after ≈ are worked out from the molar mass of the structure shown. Active and inactive are the calls of the source. No cut-off for these calls is given here.

Turning to `CCN(CC)C(=O)N1CCN(C)CC1.O=C(O)CC(O)(CC(=O)O)C(=O)O` [DIETHYLCARBAMAZINE CITRATE], the Activity in the data set on Brugia malayi [1] was found to be 11%. The “Ratio CC50/IC50” value in data set [2] is on record as 31.5; in data set [3] it was 25.7. Besides, the result in the data set with Brugia malayi [4] and in the data set on Brugia malayi [9] was inactive. In addition, the figures for the LC100 with Brugia malayi [5] and in the data set with Brugia malayi [6] were 800 µM and 500 µM, respectively. The IC50 with Brugia malayi [5] came to 289 µM; in the data set with Brugia malayi [6], 354 µM. In the data set with Brugia malayi [7], the “inhibition (INH)” value is on record as 64%. In data set [8], the CC50 was 9100 µg/mL.

Turning to `CC(=O)O[C@H]1CC[C@]2(C)[C@H]3C(=O)C=C4[C@@H]5C[C@@](C)(C(=O)O)CC[C@]5(C)CC[C@@]4(C)[C@]3(C)CC[C@H]2C1(C)C` [ACETOXOLONE], the LC100 in the data set with Brugia malayi [5] and in the data set on Brugia malayi [6] was more than 100 µM in each case. Further, in the data set with Brugia malayi [7], the “inhibition (INH)” value came to 9.45%.

Consider `CCOC(=O)[C@@]1(C)CC[C@]2(C)CC[C@]3(C)C(=CC(=O)[C@@H]4[C@@]5(C)CC[C@H](OC(C)=O)C(C)(C)[C@@H]5CC[C@]43C)[C@@H]2C1`, for which the “Ratio CC50/IC50” value in [3] is reported as 1.16. Also, the LC100 with Brugia malayi [5] was more than 100 µM; in the data set on Brugia malayi [6], 50 µM. In addition, in the data set on Brugia malayi [6], the concentration for half-maximal inhibition (IC50) stood at 8.84 µM. The “inhibition (INH)” value with Brugia malayi [7] came out at 28.78%. In data set [8], the midpoint of cytotoxicity, the CC50, lay at 10.3 µg/mL (≈ 19 µM).

Regarding `CC1(C)[C@@H](O)CC[C@]2(C)[C@H]3C(=O)C=C4[C@@H]5C[C@@](C)(C(=O)O)CC[C@]5(C)CC[C@@]4(C)[C@]3(C)CC[C@@H]12` [ENOXOLONE], in the data set with Brugia malayi [5], the LC100 is more than 100 µM. In the data set on Brugia malayi [6], the LC100 worked out at 12.5 µM and the half-inhibitory concentration (IC50) was determined as 1.2 µM. In addition, the “inhibition (INH)” value in the data set on Brugia malayi [7] came out at 21.71%.

Turning to `COC(=O)[C@@]1(C)CC[C@]2(C)CC[C@]3(C)C(=CC(=O)[C@@H]4[C@@]5(C)CC[C@H](OC(C)=O)C(C)(C)[C@@H]5CC[C@]43C)[C@@H]2C1`, the “Ratio CC50/IC50” value in data set [3] came to 3.58. The LC100 in the data set with Brugia malayi [5] is more than 100 µM. Also, in the data set on Brugia malayi [6], the LC100 was determined as 25 µM and the IC50 amounted to 2.21 µM. In the data set with Brugia malayi [7], the “inhibition (INH)” value was 7.47%. Besides, the CC50 in data set [8] worked out at 7.92 µg/mL (≈ 15 µM).

In the case of `CCCCCCCCNC(=O)[C@@]1(C)CC[C@]2(C)CC[C@]3(C)C(=CC(=O)[C@@H]4[C@@]5(C)CC[C@H](OC(C)=O)C(C)(C)[C@@H]5CC[C@]43C)[C@@H]2C1`, the results for the “Ratio CC50/IC50” value in data set [2] and in [3] were 6.01 and 2.53, respectively. In addition, the “Ratio IC50” value in the data set with Brugia malayi [10] came to 16. Besides, the result in the data set on Brugia malayi [11] and with Brugia malayi [14] was inactive. The LC100 in the data set with Brugia malayi [5] and in the data set on Brugia malayi [6] was 100 µM throughout. The IC50 in the data set with Brugia malayi [5] was 17.7 µM; with Brugia malayi [6] it was 42 µM. Also, the Ratio in the data set on Brugia malayi [12] stood at 8. Besides, the “inhibition (INH)” value with Brugia malayi [7] is 52.15%. For the same compound, in data set [8], the CC50 came to 106 µg/mL (≈ 170 µM). For the same compound, the Activity in the data set on Brugia malayi [13] was found to be 5%.

`CCCCCCCCCCCC(=O)O[C@H]1CC[C@]2(C)[C@H]3C(=O)C=C4[C@@H]5C[C@@](C)(C(=O)O)CC[C@]5(C)CC[C@@]4(C)[C@]3(C)CC[C@H]2C1(C)C`: the LC100 with Brugia malayi [5] and in the data set on Brugia malayi [6] was more than 100 µM each time. For the same compound, in the data set on Brugia malayi [7], the “inhibition (INH)” value worked out at 10.69%.

As to `CC(=O)O[C@H]1CC[C@]2(C)[C@H]3C(=O)C=C4[C@@H]5C[C@@](C)(C(=O)NCc6ccccc6)CC[C@]5(C)CC[C@@]4(C)[C@]3(C)CC[C@H]2C1(C)C`, the “Ratio CC50/IC50” value in data set [2] is 66.02; in [3] it was 264.06. Also, in the data set on Brugia malayi [11], the outcome was inactive. For the same compound, the figures for the Activity entry in the data set on Meriones unguiculatus, in the data set with Brugia malayi [13] and in the data set on Brugia malayi [14] (route subcutaneous) were “Non-toxic”, 11% and 54.21%, respectively. Besides, the values for the LC100 in the data set on Brugia malayi [5] and with Brugia malayi [6] were 25 µM and 50 µM, respectively. Besides, the values for the IC50 in the data set with Brugia malayi [5] and with Brugia malayi [6] were 8.84 µM and 2.21 µM, respectively. In addition, in the data set on Brugia malayi [15], the “Ratio IC50” value was 160. The Ratio in the data set with Brugia malayi [12] amounted to 32. The “inhibition (INH)” value in the data set with Brugia malayi [7] is 48.79%. Besides, in [8], it took 584 µg/mL (≈ 970 µM) to reach half-maximal cytotoxicity (CC50).

Usually IC50 stands for the midpoint of a concentration-inhibition curve. As a reminder, the CC50 is the concentration giving 50% cytotoxicity.

The values are drawn from ChEMBL document CHEMBL2375261, “Glycyrrhetinic acid and its analogs: a new class of antifilarial agents” (Bioorg Med Chem Lett, 2013).
